# HIV Env fusion = inhibitors of HIV Env-mediated cell fusion. inhibition, % at 12.3 µM. HeLa-JRFL Env/CEM21 cell fusion, luciferase. AID 651610. actives 1.1% (n = 360,000);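 active = mean replicate inhibition score of at least 50 and every replicate individually at or above 50; inconclusive = only one of the two criteria met; inactive = mean below 50 and not all replicates reaching 50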
# Glyco luc inh = N-linked glycosylation inhibition; AID 588692; reporter increase, % at 12.5 µM; D54 ERlucT glycosylation luciferase reporter, 24 h; percent of 100 nM tunicamycin response; actives 0.23% (n = 360,000);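 active = mean luciferase reporter signal, scaled so untreated is 0 and the glycosylation-blocking control 100, at or above a set limit in every replicate; inconclusive = mean reaches the limit but not every replicate does; inactive = mean below the limit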;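 note: luciferase carries N-glycosylation sites so blocking glycosylation raises the light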
# PAX8 inh HTS = lowers PAX8-driven luciferase in RMG-I cells | inhibition, % at 12.6 µM | actives 1.2% (n = 360,000) | RMG-I TPO-luciferase reporter, SteadyGlo, 24 h;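 active = mean replicate inhibition at least 60% with every replicate also reaching 60%; inconclusive = only one of the two criteria is met; inactive = mean below 60% and not all replicates reaching 60%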;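 note: luciferase light reporting Pax8 driven TPO promoter activity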
# AF4-AF9 inh = MLL-AF4/AF9 protein interaction inhibition | AID 651704 | actives 0.47% (n = 350,000) | AlphaScreen, biotin-AF4 peptide binding to FLAG-AF9 | inhibition, % at 10 µM | P42568;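 active = every replicate reaching a set inhibition limit, whatever the replicate mean, cut at about 25% in these data; inconclusive = mean inhibition reaches that limit but some replicates miss it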
# Target sequence (P42568 whole entry, looked up): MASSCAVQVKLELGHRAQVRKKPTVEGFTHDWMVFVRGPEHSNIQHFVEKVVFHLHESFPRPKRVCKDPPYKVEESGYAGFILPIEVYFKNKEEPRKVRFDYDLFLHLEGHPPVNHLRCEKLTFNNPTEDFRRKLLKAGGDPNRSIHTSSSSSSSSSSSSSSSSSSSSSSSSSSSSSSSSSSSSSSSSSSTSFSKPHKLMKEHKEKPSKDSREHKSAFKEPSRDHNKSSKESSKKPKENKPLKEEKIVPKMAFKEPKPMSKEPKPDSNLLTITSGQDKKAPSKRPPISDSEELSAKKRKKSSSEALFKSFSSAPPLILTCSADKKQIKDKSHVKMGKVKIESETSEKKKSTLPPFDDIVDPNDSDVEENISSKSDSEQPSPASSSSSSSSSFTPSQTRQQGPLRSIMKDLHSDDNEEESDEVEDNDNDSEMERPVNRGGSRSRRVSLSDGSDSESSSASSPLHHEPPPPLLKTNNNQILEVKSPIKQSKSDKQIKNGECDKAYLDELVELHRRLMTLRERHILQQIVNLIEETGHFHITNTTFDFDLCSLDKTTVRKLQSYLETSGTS
# EWS-Fli inh = inhibitors of EWS/Fli oncoprotein transcriptional activity; A673 NR0B1-luciferase reporter, viability-normalised; actives 0.67% (n = 350,000); inhibition, % at 12.6 µM; AID 651661;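 active = mean inhibition of at least 50% after viability correction, with every replicate also passing that limit; inconclusive = mean reaches 50% but only one of two replicates passes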;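 note: firefly luciferase signal divided by Alamar Blue viability fluorescence both relative to DMSO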
# FN deposit inh = fibronectin deposition inhibition; AH1F fibroblasts, Alexa488-fibronectin deposition fluorescence, overnight; inhibition, % at 12.6 µM; actives 0.086% (n = 350,000);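 active = mean inhibition across replicates of 30% or more, regardless of how many single replicates reach that level; inconclusive = mean under 30% yet at least half of replicates reach 30%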
#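 Assay system: AH1F fibroblasts / Quantity: 10000 cells per well / Medium: DMEM plus 2% serum, read in PBS / Reagent: labelled fibronectin 24 nM / Dosing: single dose, pinned / Times: 1 h cell attachment, overnight exposure to compound and label / Signal: fluorescence, ex 485 nm, em 525 nm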
# Numbers stand for hits; n = inactive; u = inconclusive; x = no result shown; ! = not confirmed by another sample; [ ] = another dose, or the depositor's remark. Compounds with a hit are over-represented: about 2.5% of the library has one in this group of screens.
SMILES,HIV Env fusion,Glyco luc inh,PAX8 inh HTS,AF4-AF9 inh,EWS-Fli inh,FN deposit inh
COc1ccc(OC)c(NC(=O)c2nc(S(=O)(=O)Cc3ccccc3)ncc2Cl)c1,u,n,n,n,x,56
N#Cc1cccc(-c2ccc(C3[C@@H]4CN(C(=O)Cc5ccccc5)C[C@H]3N4)cc2)c1 (stereo partly drawn),x,x,n,n,n,n
CC(C)C#Cc1cnc2c(c1)C(=O)N([C@@H](C)CO)C[C@@H](C)[C@H](CN(C)C(=O)Nc1cccc(F)c1)O2,n,x,n,n,n,n
CO[C@@H](CN(C)S(=O)(=O)c1cn(C)cn1)[C@@H](C)CN(C(=O)Nc1ccc(C(F)(F)F)cc1)[C@H](C)CO,x,x,x,n,n,x
COc1ccc(CN(C)C(C)C(=O)Nc2ccc(S(=O)(=O)N3CCCCC3)cc2)c(OC)c1 (stereo not drawn),n,n,x,n,n,n
Cc1ccc(Cl)cc1N1CCN(C(=O)c2noc(C(C)C)c2[N+](=O)[O-])CC1,n,n,119,n,56,n
CCOC(=O)C1=C(c2ccccc2)NC(SCC(=O)Nc2cccc(C)c2)=C(C#N)C1c1ccco1 (stereo not drawn),111.1,n,x,x,x,n
COC(=O)C1=C(C)N(Cc2ccc(C(F)(F)F)cc2)C(=NCc2ccc(C(F)(F)F)cc2)NC1c1cccc(F)c1 (stereo not drawn),n,x,n,n,56.5,n
CCN(CC)CCNC(=O)c1ccc(NC(=O)c2cn(-c3ccccc3)nc2-c2cccs2)cc1,n,n,n,n,58,n
COc1cccc(-c2noc(C3CCCN(S(=O)(=O)c4cccc(Cl)c4C)C3)n2)c1 (stereo not drawn),112,n,x,x,x,n
O=C(c1ccc2ncsc2c1)N1CCN(c2nc3ccccc3s2)CC1,76,n,n,n,x,x
COC(=O)C1=C(C)N(Cc2cccc(C(F)(F)F)c2)C(=NCc2ccc(C(F)(F)F)cc2)NC1c1ccccc1 (stereo not drawn),n,x,n,x,51.6,n
CCOC(=O)C1=CC[C@@H](c2ccc3ccccc3n2)[C@@H]1C(=O)c1ccccc1,n,x,n,n,n,x
Cc1ccc(S(=O)(=O)N(C)C[C@H]2OCc3cnnn3CCCC(=O)N([C@@H](C)CO)C[C@H]2C)cc1,n,n,62!,n,n,n
COCCNC(=O)C[C@@H]1C[C@@H]2c3cc(NS(=O)(=O)c4ccccc4)ccc3O[C@@H]2[C@@H](CO)O1,n,x,n,n,n,x
CC(C)NC(=O)Nc1ccc2c(c1)C(=O)N([C@@H](C)CO)C[C@@H](C)[C@@H](CN(C)Cc1ccc3c(c1)OCO3)OCCCC[C@H](C)O2,n,x,n,x,n,n
Cn1nnnc1Sc1ccc([N+](=O)[O-])cc1Cl,n,n,n,n,n,x
CC[C@@]1(C(=O)OC)N[C@H](CN(C)S(=O)(=O)c2ccc(-c3ccccc3)cc2)[C@@H]2C(=O)N(Cc3ccccc3)C(=O)[C@@H]21,138,n,n,n,n,n
Cc1ccc(NC(=O)c2cnn(-c3ccccc3)c2C)cc1C,n,n,n,n,56,n
Cc1cccc(C)c1NS(=O)(=O)c1ccc(-c2cnc(C3CC3)o2)cc1,n,n,92.3,n,x,n
CN(C)CC(=O)Nc1ccc2c(c1)[C@H]1C[C@H](CC(=O)NCc3cccc(F)c3)O[C@@H](CO)[C@H]1O2,64[16.7 µM],x,n,n,n,x
O=C(C[C@@H]1C[C@H]2c3cc(NC(=O)Nc4ccc(C(F)(F)F)cc4)ccc3O[C@H]2[C@H](CO)O1)NCc1ccc2c(c1)OCO2,n,x,n,n,n,n
CC(C)C#Cc1ccc2c(c1)O[C@H](CN(C)C(=O)c1ccncc1)[C@H](C)CN([C@@H](C)CO)S2(=O)=O,x,x,n,n,n,x
CCCC(=O)Nc1ccc2c(c1)C(=O)N(C)C[C@H](OC)[C@@H](C)CN(CC1CCCC1)[C@H](C)CO2,n,x,x,n,n,n
CC[N+]1(C)CCC(O)(c2ccc(OC)cc2)C(C(=O)c2ccc(OC)cc2)C1 (stereo not drawn),n,n,76,n,n,n
SMILES,HIV Env fusion,Glyco luc inh,PAX8 inh HTS,AF4-AF9 inh,EWS-Fli inh,FN deposit inh
CN(C)CCCNc1cc(O)c2ncccc2c1,n,n,n,76,n,n
O=C(C[C@H]1CC[C@H]2[C@@H](COC[C@@H](O)CN2Cc2ccc(Oc3ccccc3)cc2)O1)Nc1nccs1,n,x,n,n,n,n
COc1ccc(-c2ccc3c(c2)C2CC3CCN2S(=O)(=O)c2ccccc2C)cc1 (stereo not drawn),57,n,n,n,n,n
CC12CCC(=O)N1C(C(=O)OCC(=O)Nc1cccc(S(=O)(=O)N3CCCCCC3)c1)CS2 (stereo not drawn),x,n,84,n,n,n
O=C(C[C@H]1CC[C@@H](NC(=O)c2ccncc2)[C@H](CO)O1)NCc1ccncn1,x,x,n,n,x,x
CNC(=O)C[C@H]1CC[C@H]2[C@@H](COC[C@@H](O)CN2Cc2ccc(Cl)c(Cl)c2)O1,n,x,n,x,n,n
O=C(Nc1ccc2c(c1)CCC2)C1CCCN(c2ncccn2)C1 (stereo not drawn),n,n,x,x,x,x
Cc1ccc(C(=O)O/N=C(\N)c2ccccn2)cc1C,n,n,83,n,74,n
COc1ccc(C2c3c(-c4ccccc4O)n[nH]c3C(=O)N2CCc2ccc(OC)c(OC)c2)cc1 (stereo not drawn),91,n,x,x,x,x
CCN(CCCn1c(SCC#N)nc2ccccc2c1=O)c1ccccc1,62,n,x,x,x,n
CO[C@H](CN(C)S(=O)(=O)c1ccc(F)cc1)[C@H](C)CN([C@H](C)CO)S(=O)(=O)c1cccc(Cl)c1,x,x,x,n,n,n
Cn1cc(S(=O)(=O)N2CCOCC2)cc1C(=O)Nc1cccc(Cl)c1,98,n,n,n,n,n
O=C(c1ccc2c(c1)OCCO2)N1CCN(c2ccc(C(F)(F)F)cn2)CC1,n,n,n,n,n,n
COc1cccc(S(=O)(=O)Nc2ccc3c(c2)C(=O)N(C)[C@H]2CC[C@H](CC(=O)Nc4ccc(C(C)C)cc4)O[C@@H]2CO3)c1,n,x,66,n,n,n
COCCOC(=O)N1C(=O)[C@@]2(c3ccccc31)[C@H](c1ccccc1OCCO)N1[C@H](c3ccccc3)[C@H](c3ccccc3)OC(=O)[C@H]1[C@@H]2C(=O)NC[C@H](O)c1ccccc1,n,x,109.2,n,n,x
C#CCOc1nc(C)cc(C)c1S(=O)(=O)c1ccccc1C,n,n,n,n,n,n
O=C(O)c1ccccc1NS(=O)(=O)c1ccc(NNC(=S)Nc2ccc(OC(F)F)cc2)c([N+](=O)[O-])c1,n,n,n,27,n,n
CC(=C1C(=O)c2ccccc2C1=O)N1CCN(CCN=CC2=C(O)CC(C)(C)CC2=O)CC1,x,n,n,n,n,n
Cc1ccc(NS(=O)(=O)c2ccc(-c3cnc(C4CC4)o3)cc2)cc1,n,n,n,n,n,n
COc1ccc2c3c(n(C)c2c1)[C@H](CO)N(C(=O)C1CCCC1)CC31CN(Cc2cccc(F)c2)C1,x,x,n,u,n,x
CCOc1ccc(C(=O)/C=C/c2ccc(OC)c(OC)c2)cc1,n,n,n,n,n,x
COc1cc2ccccc2cc1C(=O)N/N=C/c1cccs1,n,35,n,n,58,n
O=C(NCc1cccnc1)/C(=C/c1ccc(-c2ccc(Cl)cc2)o1)S(=O)(=O)c1ccccc1,x,n,x,n,69.0,x

# Compound activity (PubChem BioAssay)
